Ten compounds from ChEMBL document CHEMBL1938381, “Design, synthesis, and structure-activity relationship studies of conformationally restricted mutilin 14-carbamates” (2012) can be followed below.

Assay type in all cases: functional
The subject of experiment [1] is Staphylococcus aureus. Kind of experiment: Antibacterial activity against methicillin-susceptible Staphylococcus aureus by agar microdilution method. A digest of the protocol: (§1)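 MIC by agar microdilution following NCCLS standard M7-A6 (2003), tested against clinical isolates: MRSA n = 6, MRSE n = 5, MSSA n = 5, MSSE n = 5; values given as a single MIC or a range across isolates.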

Experiment [2] concerns Staphylococcus aureus. Description: Antibacterial activity against methicillin-resistant Staphylococcus aureus by agar microdilution method. A digest of the protocol: as §1
The test system of experiment [3] is Streptococcus pneumoniae. Kind of experiment: Antibacterial activity against Streptococcus pneumoniae by agar microdilution method. In short, it runs like this: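 MIC read by agar microdilution following NCCLS standard M7-A6 (2003), against a panel of 3 Streptococcus pneumoniae clinical isolates. Values in µg/mL, given as a range where the isolates differed.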

Experiment [4] concerns Streptococcus pneumoniae. Description: Ratio of Linezolid MIC to compound MIC for Streptococcus pneumoniae.
For experiment [5], the system named is Staphylococcus epidermidis. Description: Ratio of Linezolid MIC to compound MIC for methicillin-susceptible Staphylococcus epidermidis.
The test system of experiment [6] is Staphylococcus epidermidis. Kind of experiment: Antibacterial activity against methicillin-resistant Staphylococcus epidermidis by agar microdilution method. In short, it runs like this:
as §1

For experiment [7], the system named is Staphylococcus epidermidis. Description: Antibacterial activity against methicillin-susceptible Staphylococcus epidermidis by agar microdilution method. In short, it runs like this: as §1
Experiment [8] relates to Staphylococcus aureus. Description: Ratio of Linezolid MIC to compound MIC for methicillin-susceptible Staphylococcus aureus.

Converted amounts (≈) assume the structure as drawn.

As to `C=C[C@]1(C)C[C@@H](OC(=O)N2Cc3ccccc3C2=O)[C@]2(C)[C@H](C)CC[C@]3(CCC(=O)[C@H]32)[C@@H](C)[C@@H]1O`, the MIC (in the experiment with Staphylococcus aureus [1]; in the experiment on Staphylococcus aureus [2]; against Streptococcus pneumoniae [3]; in experiment [6]; in experiment [7]) was 0.125 µg/mL (≈ 0.261 µM) each time. For the same compound, the Ratio (with Streptococcus pneumoniae [4]; in experiment [5]; in the experiment with Staphylococcus aureus [8]) was 4 each time.
Turning to `C=C[C@]1(C)C[C@@H](OC(=O)N2Cc3cc(N4CCN(C)CC4)ccc3C2=O)[C@]2(C)[C@H](C)CC[C@]3(CCC(=O)[C@H]32)[C@@H](C)[C@@H]1O`, the MIC against Staphylococcus aureus [1] came out at 0.125 µg/mL (≈ 0.216 µM); against Staphylococcus aureus [2], 0.125 µg/mL (≈ 0.216 µM); against Streptococcus pneumoniae [3], 0.25 µg/mL (≈ 0.433 µM); in experiment [6] it was 0.125 µg/mL (≈ 0.216 µM); in experiment [7], 0.125 µg/mL (≈ 0.216 µM). The Ratio (in the experiment on Streptococcus pneumoniae [4]; in experiment [5]; in the experiment on Staphylococcus aureus [8]) was 4 in each case.
With `C=C[C@]1(C)C[C@@H](OC(=O)N2Cc3ccc(NC(=O)[C@@H]4CCCN4)cc3C2=O)[C@]2(C)[C@H](C)CC[C@]3(CCC(=O)[C@H]32)[C@@H](C)[C@@H]1O.Cl`, the MIC against Staphylococcus aureus [1] amounted to 0.25 µg/mL; with Staphylococcus aureus [2], 0.25 µg/mL; against Streptococcus pneumoniae [3], 0.5 µg/mL; in experiment [6] it was 0.25 µg/mL; in experiment [7], 0.25 µg/mL. Also, the Ratio (in the experiment with Streptococcus pneumoniae [4]; in experiment [5]; with Staphylococcus aureus [8]) was 4 in each case.
As for `C=C[C@]1(C)C[C@@H](OC(=O)N2Cc3ccc(F)cc3C2=O)[C@]2(C)[C@H](C)CC[C@]3(CCC(=O)[C@H]32)[C@@H](C)[C@@H]1O`, the MIC (with Staphylococcus aureus [1]; against Staphylococcus aureus [2]; against Streptococcus pneumoniae [3]; in experiment [6]; in experiment [7]) was 0.125 µg/mL (≈ 0.251 µM) throughout. The Ratio (in the experiment with Streptococcus pneumoniae [4]; in experiment [5]; with Staphylococcus aureus [8]) was 4 throughout.
On to `C=C[C@]1(C)C[C@@H](OC(=O)N2CCc3cc(OC)c([N+](=O)[O-])cc3C2=O)[C@]2(C)[C@H](C)CC[C@]3(CCC(=O)[C@H]32)[C@@H](C)[C@@H]1O`, for which the MIC in the experiment on Staphylococcus aureus [1] is 0.125 µg/mL (≈ 0.22 µM); with Staphylococcus aureus [2], 0.25 µg/mL (≈ 0.44 µM); against Streptococcus pneumoniae [3], 0.25 µg/mL (≈ 0.44 µM); in experiment [6] it was 0.25 µg/mL (≈ 0.44 µM); in experiment [7] it was 0.25 µg/mL (≈ 0.44 µM). In addition, the Ratio (in the experiment on Streptococcus pneumoniae [4]; in experiment [5]; in the experiment on Staphylococcus aureus [8]) was 4 throughout.
Consider `C=C[C@]1(C)C[C@@H](OC(=O)N2Cc3ccc(NC(=O)[C@@H](N)C(C)C)cc3C2=O)[C@]2(C)[C@H](C)CC[C@]3(CCC(=O)[C@H]32)[C@@H](C)[C@@H]1O.Cl`, for which the MIC in the experiment with Staphylococcus aureus [1] came out at 1 µg/mL; in the experiment with Staphylococcus aureus [2], 1 µg/mL; against Streptococcus pneumoniae [3] it was 2 µg/mL; in experiment [6] it was 1 µg/mL; in experiment [7], 1 µg/mL.
`C=C[C@]1(C)C[C@@H](OC(=O)N2Cc3cc(N4CCCCC4)ccc3C2=O)[C@]2(C)[C@H](C)CC[C@]3(CCC(=O)[C@H]32)[C@@H](C)[C@@H]1O`: the MIC against Staphylococcus aureus [1] came out at 2 µg/mL (≈ 3.55 µM); with Staphylococcus aureus [2], 2 µg/mL (≈ 3.55 µM); against Streptococcus pneumoniae [3] it was 4 µg/mL (≈ 7.11 µM); in experiment [6], 2 µg/mL (≈ 3.55 µM); in experiment [7], 2 µg/mL (≈ 3.55 µM).
Turning to `C=C[C@]1(C)C[C@@H](OC(=O)N2Cc3cc(NCc4ccccc4)ccc3C2=O)[C@]2(C)[C@H](C)CC[C@]3(CCC(=O)[C@H]32)[C@@H](C)[C@@H]1O`, the MIC (in the experiment with Staphylococcus aureus [1]; with Staphylococcus aureus [2]; with Streptococcus pneumoniae [3]; in experiment [6]; in experiment [7]) was 2 µg/mL (≈ 3.42 µM) throughout.
Consider `C=C[C@]1(C)C[C@@H](OC(=O)N2Cc3cc(N)ccc3C2=O)[C@]2(C)[C@H](C)CC[C@]3(CCC(=O)[C@H]32)[C@@H](C)[C@@H]1O`, for which the minimum inhibitory concentration (MIC) (against Staphylococcus aureus [1]; in the experiment with Staphylococcus aureus [2]; in the experiment with Streptococcus pneumoniae [3]; in experiment [6]; in experiment [7]) was 0.125 µg/mL (≈ 0.253 µM) in each case. For the same compound, the Ratio (in the experiment on Streptococcus pneumoniae [4]; in experiment [5]; with Staphylococcus aureus [8]) was 4 throughout.
On to `C=C[C@]1(C)C[C@@H](OC(=O)CS[C@@H]2C[C@H]3CC[C@@H](C2)N3C)[C@]2(C)[C@H](C)CC[C@]3(CCC(=O)[C@H]32)[C@@H](C)[C@@H]1O` [RETAPAMULIN], for which the minimal inhibitory concentration (MIC) against Staphylococcus aureus [1] amounted to 0.0625 µg/mL (≈ 0.121 µM); against Staphylococcus aureus [2] it was 0.125 µg/mL (≈ 0.241 µM); against Streptococcus pneumoniae [3], 0.0625 µg/mL (≈ 0.121 µM); in experiment [6], 0.125 µg/mL (≈ 0.241 µM); in experiment [7], 0.0625 µg/mL (≈ 0.121 µM).

One may read the MIC as the smallest concentration in the dilution series that meets the test's criterion for growth inhibition. Read a high MIC as a need for much substance.
